Source: paper PMC3628437 (Antiviral research, 2013)

Legend:
hepatitis B virus (HBV) = assay: Real-time immune-absorbance PCR; type: cell-based; conditions: for Fold HBV reduction / Reduction of HBV virion levels in culture medium: G2.215 cells; for Fold HBV reduction: 10 μM compound, HBV DNA in culture medium by IA-PCR; for Reduction of HBV virion levels in culture medium: 5μM
equine herpesvirus-4 = conditions: ref Romanowski et al., 1999; Storey et al., 2002; cited from earlier work
HBV replication [1] = assay: Southern blot of cellular HBV replication intermediates in G2.215 cells; type: cell-based, hepatitis B virus; conditions: any concentration tested
Procedure, shortened: (§1)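 Cytoplasmic core DNA: one 6-well-plate well lysed 10 min at 37°C in Tris-EDTA pH 8.0 with NP40/sucrose. Nuclei removed; capsids PEG8000/NaCl-precipitated 2 h at 4°C, pronase/SDS-digested 1 h at 37°C, phenol-extracted, ethanol-precipitated. Half run on 1.5% agarose, depurinated, denatured, neutralised, blotted and probed with α-32P-UTP HBV probe for RC, DSL and SS forms. HepDE19 tet-free 5 days before dosing; G2.215 kept in G418.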

feline herpesvirus-1 = conditions: ref Romanowski et al., 1999; Storey et al., 2002; cited from earlier work
[2] = system: HBV large surface protein (LHBs); assay: Western blot of LHBs-containing HBV particles in G2.215 culture medium; type: cell-based, hepatitis B virus; conditions: G2.215 cells, 10 or 20μM, 6 day treatment
Varicella Zoster Virus = conditions: ref Mekler et al., 1969; cited from earlier work
HBV replication [3] = assay: Southern blot of cellular HBV DNA in HepDE19 cells; type: cell-based, hepatitis B virus; conditions: up to 10 μM
Procedure, shortened: as §1

HBV virions = type: cell-based, hepatitis B virus; conditions: HepDE19 cells, 5 day treatment
Procedure, shortened: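 HepDE19 cells (DMEM/F12, 10% FBS, tetracycline-suppressed) were switched to tet-free medium for 5 days, then dosed for 5 days at several concentrations (0.5% DMSO final). Virions from 1ml clarified medium were precipitated with 10% PEG8000 (final), 1 h at 4°C, pelleted and dissolved in TNE pH7.4. Run on non-denaturing 1% agarose to separate virions from naked nucleocapsids, then blotted and hybridized with labeled HBV probe.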

influenza virus = conditions: ref Mekler et al., 1969; cited from earlier work

For `C[C@@H]1C/C=C/C=C/C=C/C=C/[C@H](O[C@@H]2O[C@H](C)[C@@H](O)[C@H](N)[C@@H]2O)C[C@@H]2O[C@](O)(C[C@@H](O)C[C@H]3O[C@@H]3/C=C/C(=O)O1)C[C@H](O)[C@H]2C(=O)O` [Natamycin], the “Fold HBV reduction” value (hepatitis B virus (HBV); 6 days) was 4 Fold.

For `Nc1ccn([C@@H]2CS[C@H](CO)O2)c(=O)n1` [lamivudine], the “CT of medium from treated G2.215 cells” value (hepatitis B virus (HBV); 30μM, 6 days, carrier alone CT ~26 undiluted) was 30–31 CT.

For `CCCOc1ccc(C(=O)OCCN(CC)CC)cc1N` [Proparacaine], the Inactivation of virus (equine herpesvirus-4) is listed as “can inactivate”, the “Reduction of HBV virion levels in culture medium” value (hepatitis B virus (HBV)) is listed as ~ 3 CT and the “Fold HBV reduction” value (hepatitis B virus (HBV); 6 days) is listed as 6 Fold. For the same molecule, the IC50 (hepatitis B virus (HBV); Hepatitis B virus, read-out: IC50 against HBV) was 1000 nM, the “Level of relaxed circular HBV DNA (RC-DNA) versus untreated control” value (HBV replication [1]) was “no reduction” and the Inactivation of virus (feline herpesvirus-1) was “can inactivate”. The “Inhibition of secretion of HBV particles containing LHBs in culture medium” value [2] was 3- to 4 fold.

For `C=Cc1c(C)c2cc3nc(c4c5[n-]c(cc6nc(cc1[n-]2)C(C)=C6CC)c(C)c5C(=O)[C@@H]4C(=O)OC)[C@@H](CCC(=O)O)[C@@H]3C.[Mg+2]` [Chlorophyllide], the Inactivation of virus (Varicella Zoster Virus) is listed as “inactivate”, the “Reduction of HBV virion levels in culture medium” value (hepatitis B virus (HBV)) is listed as ~ 2 CT and the “Fold HBV reduction” value (hepatitis B virus (HBV); 6 days) is listed as 4 Fold. For the same molecule, the “RC or SS DNA levels (cellular HBV DNA)” value (HBV replication [3]) was “did not repress”, the “Formation and secretion of nucleocapsids” value (HBV virions) was “not affected” and the “Viral particles in cell culture medium” value (HBV virions) was “reduces viral particles in the cell culture medium in a dose-dependent manner”. The Inactivation of virus (influenza virus) was “inactivate”.

In the case of `O=C(c1ccc(OCCN2CCCCC2)cc1)c1c(-c2ccc(O)cc2)sc2cc(O)ccc12` [Raloxifene], the “Fold HBV reduction” value (hepatitis B virus (HBV); 6 days) is reported as 3.5 Fold.
